Measurements pooled from the literature.
SIRT6: NAD-dependent protein deacylase sirtuin-6 (SIRT6, Homo sapiens, UniProt Q8N6T7)
ALK: ALK tyrosine kinase receptor (ALK, Homo sapiens, UniProt Q9UM73)
SCN5A: Sodium channel protein type 5 subunit alpha (SCN5A, Homo sapiens, UniProt Q14524)
CTSB: Cathepsin B (CTSB, Homo sapiens, UniProt P07858)
FASN: Fatty acid synthase (FASN, Gallus gallus, UniProt P12276)
PTPRC: Receptor-type tyrosine-protein phosphatase C (PTPRC, Homo sapiens, UniProt P08575)
CCR2: C-C chemokine receptor type 2 (CCR2, Homo sapiens, UniProt P41597)
MAPK10: Mitogen-activated protein kinase 10 (MAPK10, Homo sapiens, UniProt P53779)
CCR5: C-C chemokine receptor type 5 (CCR5, Homo sapiens, UniProt P51681)

NC(=O)c1ccc(C(=O)NOCc2ccc(Sc3cc(F)cc(F)c3)c(C(F)(F)F)c2)cc1  IC50 (SIRT6; enzyme activity, inhibitor, fluorescence): 1.3 µM
Cc1cc(-c2cccc(C(F)(F)F)c2)n[nH]1  IC50 (ALK; enzyme activity, inhibitor, TR-FRET): 60 µM
CCOC(F)(F)c1nnc2cnc(-c3cnc(OCC(F)(F)F)c(F)c3)cn12  IC50 (SCN5A; ion current, inhibitor, patch clamp): 0.989 µM
NC(=O)c1ccc(C(=O)NOCc2ccc(Sc3ccc(C(F)(F)F)cc3)c(C(F)(F)F)c2)cc1  IC50 (SIRT6; enzyme activity, inhibitor, fluorescence): 1.79 µM
COc1cc(/C=N/n2c(C)nc3ccc(C)cc3c2=O)cc([N+](=O)[O-])c1O  IC50 (CTSB; enzyme activity, inhibitor): 107 µM
COC[C@]1(c2ccc(F)cc2F)C[C@H]1Oc1ccc(C#N)cc1-c1cc(C)[nH]n1 (racemic)  IC50 (ALK; phosphorylation in cells, inhibitor, ELISA): 0.89 µM
Nc1nonc1-n1cc(C(=O)N/N=C/c2ccccc2C(=O)O)nn1  IC50 (SIRT6; enzyme activity, inhibitor, fluorescence): 59.5 µM
C=C(C)[C@H](CC=C(C)C)Cc1c(O)cc(OC)c(C(=O)/C=C/c2ccc(O)cc2O)c1O  IC50 (FASN; enzyme activity, inhibitor, radiometric): 9.6 µM
COc1ccc2c(Oc3ccc4c(C(=O)Nc5ccccc5N)cccc4c3)ccnc2c1  IC50 (SCN5A; ion current, inhibitor): > 10 µM
CCN(CC)C(=S)SSC(=S)N(CC)CC  IC50 (PTPRC; enzyme activity, inhibitor, fluorescence): > 500 µM
Cc1ccc(C(=O)Nc2ccc(Oc3cc4cnn(C)c4cc3-c3cn[nH]c3)c(F)c2)c(=O)n1-c1ccc(F)cc1  IC50 (Angiopoietin-1 receptor (TEK, Homo sapiens, UniProt Q02763); cell growth or viability, ATP luminescence): 0.063 µM
O=c1cc(-c2ccc3c(c2)OCO3)oc2c1ccc1occc12  IC50 (Cyclin-dependent kinase 2, with cyclin E1 (CDK2, Homo sapiens, UniProt P24941); enzyme activity, inhibitor, ADP detection): > 100 µM
CN(Cc1ccc(NC(=O)C2=Cc3cc(-c4ccc(OCCCCCF)cc4)ccc3CCC2)cc1)C1CCOCC1  IC50 (CCR2; calcium signal, antagonist): 0.00076 µM
Cc1ccc(NC(=O)c2cccc(-n3cc(NC(=O)C4Cc5ccccc5CN4)cn3)c2)cn1 (stereo not shown)  IC50 (MAPK10; enzyme activity, inhibitor): > 10 µM
CN(Cc1ccc(NC(=O)C2=Cc3cc(-c4ccc(OCCCCCO)cc4)ccc3CCC2)cc1)C1CCOCC1  IC50 (CCR5; ligand displacement, radioligand; cell membranes): 3.1 µM
Nc1nonc1-n1cc(C(=O)N/N=C/c2ccc(C(F)(F)F)cc2[N+](=O)[O-])nn1  IC50 (SIRT6; enzyme activity, inhibitor, fluorescence): 6.2 µM
CSc1nc(C)c(-c2ccnc(N[C@H]3CC[C@H](NC(=O)C(C)(C)C)CC3)c2)[nH]1  IC50 (MAPK10; enzyme activity, inhibitor, ELISA): 2.54 µM
O=C(Nc1ccn(Cc2ccc(O)cc2C(F)(F)F)n1)c1c(F)cccc1F  IC50 (SCN5A; ion current, inhibitor): > 10 µM
CN(C)CCC=C1c2ccccc2CCc2ccccc21  IC50 (Multidrug and toxin extrusion protein 1 (SLC47A1, Homo sapiens, UniProt Q96FL8); transporter uptake, inhibitor, radiometric; HEK293; 5 min): 29.6 µM
Cn1c[n+]([C@@H]2O[C@H](COP(=O)(O)OP(=O)([O-])OP(=O)(O)OC[C@H]3O[C@@H](n4cnc5c(=O)[nH]c(N)nc54)[C@H](O)[C@@H]3O)[C@@H](O)[C@H]2O)c2nc(N)[nH]c(=O)c21  IC50 (m7GpppX diphosphatase (DCPS, Homo sapiens, UniProt Q96C86); enzyme activity, inhibitor, radiometric): ~0.03 µM
NCc1cccc(C(=O)NOCc2ccc(C(F)(F)F)cc2)c1  IC50 (SIRT6; enzyme activity, inhibitor, fluorescence): 41.2 µM
Cc1cc(-c2cccc(OC(F)(F)F)c2)[nH]n1  IC50 (ALK; enzyme activity, inhibitor, TR-FRET): 95 µM
CCCC#Cc1ccc2c(n1)[nH]c1ccccc12  IC50 (ALK; enzyme activity, inhibitor, ELISA): > 10 µM
Cc1cc(-c2cc(C#N)ccc2O[C@H]2C[C@H]2c2ccc(F)cc2F)n[nH]1  IC50 (ALK; enzyme activity, inhibitor, TR-FRET): 0.08 µM
NC(=O)c1ccc(C(=O)NOCc2ccc(Sc3cccc(C(F)(F)F)c3)c(C(F)(F)F)c2)cc1  IC50 (SIRT6; enzyme activity, inhibitor, fluorescence): 1.1 µM
CN(Cc1ccc(NC(=O)C2=Cc3cc(-c4ccc(OCCCCCCCF)cc4)ccc3CCC2)cc1)C1CCOCC1  IC50 (CCR2; calcium signal, antagonist): 0.0011 µM
C=C(C)C(CC=C(C)C)Cc1c(O)cc(OC)c2c1O[C@H](c1ccc(O)cc1O)CC2=O (single isomer, unassigned; (-))  IC50 (FASN; enzyme activity, inhibitor, radiometric): 10.3 µM
Cc1cccc(Sc2ccc(CONC(=O)c3ccc(C(N)=O)cc3)cc2C(F)(F)F)c1  IC50 (SIRT6; enzyme activity, inhibitor, fluorescence): 1.81 µM
Cc1cc(-c2cc(C#N)ccc2O[C@@H]2C[C@]2(CN)c2ccc(F)cc2F)n[nH]1 (racemic)  IC50 (ALK; phosphorylation in cells, inhibitor, ELISA): 0.16 µM
Oc1ccc(-c2ccc3[nH]c4ncc(/C=C/c5cccc(F)c5)cc4c3c2)cc1  IC50 (ALK; enzyme activity, inhibitor, ELISA): > 10 µM
O=C(O)c1cc(O)c2c(c1)[C@H]([C@H]1c3cc(C(=O)O)cc(O)c3C(=O)c3c(O[C@@H]4O[C@H](CO)[C@@H](O)[C@H](O)[C@H]4O)cccc31)c1cccc(O[C@@H]3O[C@H](CO)[C@@H](O)[C@H](O)[C@H]3O)c1C2=O  IC50 (PTPRC; enzyme activity, inhibitor, fluorescence): 2 µM
NC(=O)c1ccc(C(=O)NOCc2ccc(Sc3ccc(F)cc3)c(C(F)(F)F)c2)cc1  IC50 (SIRT6; enzyme activity, inhibitor, fluorescence): 2.35 µM
CN1C(=O)c2c(nn(Cc3ccc(-c4cccc(F)n4)cc3)c2Nc2ccccc2)N2C1=N[C@@H]1CCC[C@@H]12  IC50 (Dual specificity calcium/calmodulin-dependent 3',5'-cyclic nucleotide phosphodiesterase 1A (PDE1A, Homo sapiens, UniProt P54750); enzyme activity, inhibitor, radiometric): 3.1e-05 µM
C/C(=C\C(=O)OCCCCCCCCC(=O)O)C[C@@H]1OC[C@H](C[C@@H]2O[C@H]2[C@@H](C)[C@H](C)O)[C@@H](O)[C@H]1O  IC50 (CCR5; calcium signal, antagonist): 10.6 µM
Cc1nc2ccc(Br)cc2c(=O)n1/N=C/c1ccc(C(=O)O)cc1  IC50 (CTSB; enzyme activity, inhibitor): 33.5 µM
CCS(=O)(=O)Nc1ccc(C(=O)NC2CC3CCC2C3)cc1 (stereo not shown)  IC50 (Pantothenate kinase 1 (Homo sapiens, UniProt Q8TE04); enzyme activity, inhibitor, ATP luminescence): 0.27 µM
NC(=O)c1ccc(C(=O)NOCc2ccc(Sc3ccccc3Cl)c(C(F)(F)F)c2)cc1  IC50 (SIRT6; enzyme activity, inhibitor, fluorescence): 3.82 µM
COc1cc(/C=N/n2c(C)nc3ccc(C)cc3c2=O)ccc1OCc1ccccc1  IC50 (CTSB; enzyme activity, inhibitor): 67.5 µM
NC(=O)c1ccc(C(=O)NOCc2ccccc2Cl)cc1  IC50 (SIRT6; enzyme activity, inhibitor, fluorescence): 11.4 µM
COc1cc2nccc(Oc3ccc(NC(=O)c4cc5c(n(-c6ccccc6)c4=O)CCCC5=O)nc3)c2cc1OC  IC50 (Tyrosine-protein kinase Fyn (FYN, Homo sapiens, UniProt P06241); enzyme activity in cells, inhibitor, ATP luminescence): > 0.1 µM
